# Activity calls are given as the source filed them. The calls are words filed in the database; no cut-off is given here.
# Columns and labels:
# [1] = biological target: Phosphatidylinositol 4,5-bisphosphate 3-kinase catalytic subunit gamma isoform (Homo sapiens, UniProt P48736); experiment: Inhibition of PI3Kgamma (unknown origin) using phosphatidyl inositol as substrate measured after 30 mins by Alexa Fluor647-labelled ADP tracer based TR-FRET assay
# [2] = Inhibition of PI3Kdelta in 50% rat blood assessed as reduction in anti-IgM stimulated CD86 expression pretreated for 1 hr followed by anti-IgM stimulation after 24 hrs by flow cytometric analysis
# Procedure, shortened: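 Rat 50% whole blood; B cells stimulated with anti-IgM/IL-4; readouts pAKT or CD86.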
# [3] = biological target: Phosphatidylinositol 4-kinase beta (Homo sapiens, UniProt Q9UBF8); experiment: Inhibition of PI4Kbeta (unknown origin) using phosphatidyl inositol/n-Octyl-glucoside as substrate measured after 30 mins by KinaseGlo assay
# Phosphatidylinositol 4-kinase beta, sequence (Q9UBF8 whole entry): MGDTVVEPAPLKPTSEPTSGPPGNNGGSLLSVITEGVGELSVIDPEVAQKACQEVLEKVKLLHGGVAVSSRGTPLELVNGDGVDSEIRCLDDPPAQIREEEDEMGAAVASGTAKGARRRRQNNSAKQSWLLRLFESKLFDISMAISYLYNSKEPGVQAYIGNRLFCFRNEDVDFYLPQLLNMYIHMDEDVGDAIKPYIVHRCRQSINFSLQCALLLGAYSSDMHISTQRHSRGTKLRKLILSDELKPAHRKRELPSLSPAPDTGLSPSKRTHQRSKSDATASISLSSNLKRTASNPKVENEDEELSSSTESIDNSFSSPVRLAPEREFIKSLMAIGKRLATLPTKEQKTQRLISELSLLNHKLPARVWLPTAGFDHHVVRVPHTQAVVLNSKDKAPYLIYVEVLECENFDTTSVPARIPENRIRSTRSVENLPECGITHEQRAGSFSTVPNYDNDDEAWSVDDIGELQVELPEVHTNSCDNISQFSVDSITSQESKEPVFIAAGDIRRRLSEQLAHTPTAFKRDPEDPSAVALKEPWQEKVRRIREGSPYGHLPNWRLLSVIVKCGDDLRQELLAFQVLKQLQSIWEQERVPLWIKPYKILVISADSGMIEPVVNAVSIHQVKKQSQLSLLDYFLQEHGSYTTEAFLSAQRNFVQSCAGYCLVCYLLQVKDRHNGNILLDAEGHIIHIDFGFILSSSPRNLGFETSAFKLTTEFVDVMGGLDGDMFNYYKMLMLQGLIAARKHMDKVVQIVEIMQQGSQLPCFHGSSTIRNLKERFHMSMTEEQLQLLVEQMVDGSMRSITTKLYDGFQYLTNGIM
# [4] = biological target: Serine/threonine-protein kinase mTOR (Homo sapiens, UniProt P42345); experiment: Inhibition of recombinant mTOR (unknown origin) using 4EBP1 as substrate by TR-FRET assay
# [5] = biological target: 3',5'-cyclic-AMP phosphodiesterase 4D (Homo sapiens, UniProt Q08499); experiment: Inhibition of recombinant human PDE4D
# 3',5'-cyclic-AMP phosphodiesterase 4D, sequence (Q08499 whole entry): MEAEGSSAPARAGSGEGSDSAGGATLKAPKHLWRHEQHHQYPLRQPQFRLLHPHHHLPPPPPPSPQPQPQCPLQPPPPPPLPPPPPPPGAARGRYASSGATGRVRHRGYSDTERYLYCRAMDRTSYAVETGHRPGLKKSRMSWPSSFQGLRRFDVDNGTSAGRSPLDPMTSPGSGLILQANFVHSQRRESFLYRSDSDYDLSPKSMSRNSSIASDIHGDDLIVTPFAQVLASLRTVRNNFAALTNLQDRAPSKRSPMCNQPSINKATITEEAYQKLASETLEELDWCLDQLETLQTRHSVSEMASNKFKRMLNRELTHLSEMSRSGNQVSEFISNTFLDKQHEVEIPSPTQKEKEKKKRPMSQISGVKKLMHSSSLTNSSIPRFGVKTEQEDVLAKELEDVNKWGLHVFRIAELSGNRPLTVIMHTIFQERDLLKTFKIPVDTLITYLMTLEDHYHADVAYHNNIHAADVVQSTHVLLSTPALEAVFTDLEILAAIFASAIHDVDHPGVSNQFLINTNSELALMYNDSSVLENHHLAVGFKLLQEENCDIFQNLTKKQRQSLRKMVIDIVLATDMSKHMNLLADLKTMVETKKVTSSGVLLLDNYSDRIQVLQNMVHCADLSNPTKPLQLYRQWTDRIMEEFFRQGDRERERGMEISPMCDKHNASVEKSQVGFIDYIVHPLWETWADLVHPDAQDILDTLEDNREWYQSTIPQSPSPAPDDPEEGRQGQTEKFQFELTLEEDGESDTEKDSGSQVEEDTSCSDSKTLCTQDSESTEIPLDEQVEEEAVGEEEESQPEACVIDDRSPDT
# [6] = biological target: Ribosomal protein S6 kinase alpha-5 (Homo sapiens) (UniProt O75582); experiment: Inhibition of wild-type human partial length RPS6KA5 expressed in bacterial expression system at 10 uM by Kinomescan method relative to control
# Ribosomal protein S6 kinase alpha-5 (Homo sapiens), sequence (O75582 whole entry, looked up): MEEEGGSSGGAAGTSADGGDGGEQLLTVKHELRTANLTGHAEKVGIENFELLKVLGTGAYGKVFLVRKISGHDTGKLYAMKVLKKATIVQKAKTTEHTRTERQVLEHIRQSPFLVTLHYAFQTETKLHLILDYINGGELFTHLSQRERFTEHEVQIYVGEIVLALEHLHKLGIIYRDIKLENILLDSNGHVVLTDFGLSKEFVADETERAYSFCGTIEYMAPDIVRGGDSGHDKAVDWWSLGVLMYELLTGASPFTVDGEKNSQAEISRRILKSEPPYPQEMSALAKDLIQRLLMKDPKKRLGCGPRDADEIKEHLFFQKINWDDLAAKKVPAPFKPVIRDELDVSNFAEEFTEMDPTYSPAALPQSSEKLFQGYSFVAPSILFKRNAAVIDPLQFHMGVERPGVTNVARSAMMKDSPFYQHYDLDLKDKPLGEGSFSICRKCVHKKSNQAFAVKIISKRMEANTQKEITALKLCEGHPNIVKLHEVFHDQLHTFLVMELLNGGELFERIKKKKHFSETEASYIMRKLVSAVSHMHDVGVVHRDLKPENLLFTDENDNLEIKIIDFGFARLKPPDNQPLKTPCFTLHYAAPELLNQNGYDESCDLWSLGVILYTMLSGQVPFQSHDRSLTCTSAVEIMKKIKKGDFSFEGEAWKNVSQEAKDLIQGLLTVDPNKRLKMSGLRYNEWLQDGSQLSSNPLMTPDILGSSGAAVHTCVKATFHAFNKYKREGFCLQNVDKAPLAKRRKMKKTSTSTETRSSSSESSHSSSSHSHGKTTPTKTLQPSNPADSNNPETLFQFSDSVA
# [7] = Tmax in Sprague-Dawley rat at 3 mg/kg, po by RP-HPLC analysis; assay type: ADME, organism-based; settings: in vivo
# [8] = Oral bioavailability in Sprague-Dawley rat at 30 mg/kg by RP-HPLC analysis; assay type: ADME, organism-based; settings: in vivo
# Rattus norvegicus [9] = experiment: Dose normalized Cmax in Sprague-Dawley rat at 30 mg/kg, po by RP-HPLC analysis; assay type: ADME, organism-based; settings: in vivo
# [10] = Clearance in Beagle dog at 0.1 mg/kg, iv by RP-HPLC analysis; assay type: ADME, organism-based, Canis lupus familiaris; settings: in vivo
# Canis familiaris = experiment: Dose normalized AUC in Beagle dog at 0.1 mg/kg, iv by RP-HPLC analysis; assay type: ADME, organism-based, Canis lupus familiaris; settings: in vivo
# [11] = Oral bioavailability in cynomolgus monkey at 0.3 mg/kg by RP-HPLC analysis; assay type: ADME, organism-based, Macaca fascicularis; settings: in vivo
# Rattus norvegicus [12] = experiment: Ex-vivo inhibition of PI3Kdelta in po dosed Lewis rat assessed as reduction in anti-IgM/IL4-induced AKT phosphorylation at ser473 residue in whole blood pretreated up to 24 hrs followed by anti-IgM/IL4 stimulation after 10 mins by flow cytometric analysis; assay type: functional, organism-based
# Rattus norvegicus [13] = experiment: In-vivo inhibition of PI3Kdelta in po dosed sheep RBC-sensitized OFA-rat assessed as reduction in antigen-specific antibody response to SRBC by measuring plaque formation treated for 4 days starting from day 1 of immunization by microscopic method; assay type: functional, organism-based
# Rattus norvegicus [14] = experiment: In-vivo inhibition of PI3Kdelta in sheep RBC-sensitized OFA-rat assessed as reduction in antigen-specific antibody response to SRBC by measuring plaque formation at 30 mg/kg, po bid treated for 4 days starting from day 1 of immunization by microscopic method relative to control; assay type: functional
# Rattus norvegicus [15] = experiment: (§1) Antiarthritic activity in Lewis rat type-2 collagen-induced arthritis model assessed as reduction in paw swelling at 3 to 10 mg/kg, po bid administered prior to disease onset for 19 days starting from 5 days post type-2 collagen-induction measured 3 times a week measured up to 19 days; assay type: functional, organism-based
# Procedure, shortened: (§2)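 Rat collagen-induced arthritis, prophylactic regimen: dosing starts before disease onset, b.i.d. Readouts are anti-rat collagen antibodies, paw swelling, and histology (inflammatory cell infiltration, proteoglycan loss, joint erosion).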
# Rattus norvegicus [16] = experiment: as §1, with “inflammatory cell infiltration” for “paw swelling”, “post last dose by giemsa/safranin O staining based histopathological analysis” for “3 times a week measured up to 19 days”; assay type: functional, organism-based; procedure, shortened: as §2
# Phosphatidylinositol 4,5-bisphosphate 3-kinase catalytic subunit gamma isoform, sequence (P48736 whole entry, canonical isoform): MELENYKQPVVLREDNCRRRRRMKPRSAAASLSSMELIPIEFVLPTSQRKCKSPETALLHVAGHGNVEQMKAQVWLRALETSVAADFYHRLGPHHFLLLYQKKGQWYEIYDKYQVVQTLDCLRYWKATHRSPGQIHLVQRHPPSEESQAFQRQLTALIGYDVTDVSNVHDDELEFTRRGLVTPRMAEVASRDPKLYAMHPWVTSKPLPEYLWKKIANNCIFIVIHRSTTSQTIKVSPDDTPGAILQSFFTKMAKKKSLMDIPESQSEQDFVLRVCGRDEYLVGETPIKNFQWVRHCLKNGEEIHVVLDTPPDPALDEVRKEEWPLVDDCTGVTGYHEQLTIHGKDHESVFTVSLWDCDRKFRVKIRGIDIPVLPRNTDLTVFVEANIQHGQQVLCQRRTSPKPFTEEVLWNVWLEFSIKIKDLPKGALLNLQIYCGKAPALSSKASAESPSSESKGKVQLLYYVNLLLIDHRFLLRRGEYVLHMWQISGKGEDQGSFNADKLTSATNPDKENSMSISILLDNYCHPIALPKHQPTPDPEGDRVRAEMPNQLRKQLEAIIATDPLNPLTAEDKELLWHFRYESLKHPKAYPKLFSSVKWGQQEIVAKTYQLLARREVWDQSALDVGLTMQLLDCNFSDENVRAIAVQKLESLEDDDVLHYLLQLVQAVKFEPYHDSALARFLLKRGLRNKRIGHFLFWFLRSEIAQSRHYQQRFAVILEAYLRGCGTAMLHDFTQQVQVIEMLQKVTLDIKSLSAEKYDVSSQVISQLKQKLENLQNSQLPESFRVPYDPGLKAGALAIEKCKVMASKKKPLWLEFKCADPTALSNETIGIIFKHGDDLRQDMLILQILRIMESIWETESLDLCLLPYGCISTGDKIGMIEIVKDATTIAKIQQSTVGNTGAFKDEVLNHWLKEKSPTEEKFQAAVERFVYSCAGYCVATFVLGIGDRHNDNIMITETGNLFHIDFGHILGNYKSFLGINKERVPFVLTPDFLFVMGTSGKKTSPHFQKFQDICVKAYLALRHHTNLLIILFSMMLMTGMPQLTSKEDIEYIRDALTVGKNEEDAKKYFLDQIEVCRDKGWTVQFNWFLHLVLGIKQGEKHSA
structure (smiles),measurement,setting,value
CCC(=O)N1CC[C@H](Nc2ncnc3c2CN(c2cnc(OC)c(C(F)(F)F)c2)CC3)C1 [LENIOLISIB],IC50,[1],2230 nM
same,IC50,[2],99 nM
same,IC50,[3],> 9.1 µM
same,IC50,[4],> 9.1 µM
same,IC50,[5],4.7 µM
same,inhibition,[6],76%
same,Tmax,[7],24 min
same,bioavailability,[8],> 100%
same,Cmax/dose,Rattus norvegicus [9],334 nM
same,clearance,[10],2 mL/min/kg
same,AUC/dose,Canis familiaris,20120 nM·h
same,bioavailability,[11],13%
same,fEC50,Rattus norvegicus [12],5 nM
same,EC50,"Rattus norvegicus [12]; Rattus norvegicus, Lewis",83 nM
same,inhibition,Rattus norvegicus [13],Dose-dependent effect
same,inhibition in vivo at 30 mg/kg,Rattus norvegicus [14],96%
same,Activity,Rattus norvegicus [15],Active
same,Activity,Rattus norvegicus [16],Active

# From ChEMBL document CHEMBL4130456 (ACS Med Chem Lett, 2017)
